Source: ChEMBL document CHEMBL5724801, “EUbOPEN Chemogenomics Library - Multiplex” (2024)
Several values for one entry are separate records, joined by “and”; a condition that tells them apart may be missing. Identical values can stand only once.

Experiments:
HEK-293T = assay: Multiplex assay against HEK293T; type: toxicity, cell-based; conditions: human
How it was run: (§1)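 Four dyes were applied at seeding to live cells: Hoechst33342, BioTracker Green Microtubule Cytoskeleton Dye, MitoTracker Red and Annexin V Alexa Fluor 680. Imaging after compound addition used a CQ1 microscope at 37°C and 5% CO2. CellPathfinder machine-learning gating then sorted cells into Hoechst high-intensity objects or normal cells, normal cells into healthy, pyknosed or fragmented nuclei, and pyknosed cells into mitotic or apoptotic, with tubulin, mitochondrial-mass and membrane-permeability phenotypes given as per cents of healthy-nucleus cells.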

U2OS = assay: Multiplex assay against U2OS; type: toxicity, cell-based; conditions: human; how it was run: as §1
[1] = 12 h, 1 µM, compound concentration 1 uM
[2] = 12 h, 10 µM, compound concentration 10 uM
[3] = 24 h, 1 µM, compound concentration 1 uM
[4] = 24 h, 10 µM, compound concentration 10 uM
[5] = 48 h, 1 µM, compound concentration 1 uM
[6] = 48 h, 10 µM, compound concentration 10 uM

## COC(=O)C1=C(C)NC(C)=C(C(=O)OC(C)C)C1c1cccc2nonc12 (stereo not given) [ISRADIPINE]
HEK-293T; [1]
  Population Apoptotic (%): 14.42% and 4.72%
  Population Fragmented Nuclei (%): 2.79% and 5.84%
  Population Hoechst High Intensity Objects (%): 0%
  Population Membrane Permeable-Phenotype (%): 0%
  Population Mitochondria Different-Phenotype (%): 37.14% and 47.83%
  Population Mitotic Cells (%): 85.58% and 95.28%
  Population Normal (%): 100%
  Population Pyknosed Nuclei (%): 32.2% and 77.37%
  Total Cell Count: 323 and 137
HEK-293T; [2]
  Population Apoptotic (%): 3.97% and 9.29%
  Population Fragmented Nuclei (%): 0.97% and 1.28%
  Population Hoechst High Intensity Objects (%): 0.32% and 0%
  Population Membrane Permeable-Phenotype (%): 0.65% and 0%
  Population Mitochondria Different-Phenotype (%): 39.61% and 35.71%
  Population Mitotic Cells (%): 96.03% and 90.71%
  Population Normal (%): 99.68% and 100%
  Population Pyknosed Nuclei (%): 49.03% and 89.74%
  Total Cell Count: 309 and 156
HEK-293T; [3]
  Population Apoptotic (%): 10.81% and 2.08%
  Population Fragmented Nuclei (%): 3.28% and 3.47%
  Population Healthy Nuclei (%): 76.5% and 41.04%
  Population Hoechst High Intensity Objects (%): 0% and 1.14%
  Population Membrane Permeable-Phenotype (%): 2.62% and 1.41%
  Population Mitochondria Different-Phenotype (%): 16.9% and 15.49%
  Population Mitotic Cells (%): 89.19% and 97.92%
  Population Normal (%): 100% and 98.86%
  Population Pyknosed Nuclei (%): 20.22% and 55.49%
  Population Tubulin-Different-Phenotype (%): 7.62% and 1.41%
HEK-293T; [4]
  Population Apoptotic (%): 14.52% and 14.29%
  Population Fragmented Nuclei (%): 1% and 1.72%
  Population Hoechst High Intensity Objects (%): 0.5% and 0%
  Population Membrane Permeable-Phenotype (%): 1.48% and 0%
  Population Mitochondria Different-Phenotype (%): 27.68% and 22.58%
  Population Mitotic Cells (%): 85.48% and 85.71%
  Population Normal (%): 99.5% and 100%
  Population Pyknosed Nuclei (%): 31.08% and 80.46%
  Population Tubulin-Different-Phenotype (%): 40.59% and 25.81%
  Total Cell Count: 401 and 174
HEK-293T; [5]
  Population Apoptotic (%): 8.94% and 17.46%
  Population Fragmented Nuclei (%): 4.71% and 1.73%
  Population Healthy Nuclei (%): 86.76% and 76.47%
  Population Hoechst High Intensity Objects (%): 0% and 1.03%
  Population Membrane Permeable-Phenotype (%): 5.91% and 5.88%
  Population Mitochondria Different-Phenotype (%): 13.5% and 15.84%
  Population Mitotic Cells (%): 91.06% and 82.54%
  Population Normal (%): 100% and 98.97%
  Population Pyknosed Nuclei (%): 8.52% and 21.8%
HEK-293T; [6]
  Population Apoptotic (%): 9.09% and 15.38%
  Population Fragmented Nuclei (%): 2.12% and 2.49%
  Population Healthy Nuclei (%): 83.92% and 48.96%
  Population Hoechst High Intensity Objects (%): 0.14% and 0%
  Population Membrane Permeable-Phenotype (%): 6.22% and 3.39%
  Population Mitochondria Different-Phenotype (%): 41.85% and 34.75%
  Population Mitotic Cells (%): 90.91% and 84.62%
  Population Normal (%): 99.86% and 100%
  Total Cell Count: 710 and 241
U2OS; [1]
  Population Apoptotic (%): 29.03% and 12.5%
  Population Fragmented Nuclei (%): 2.02% and 3.01%
  Population Healthy Nuclei (%): 89.02% and 84.96%
  Population Hoechst High Intensity Objects (%): 0%
  Population Membrane Permeable-Phenotype (%): 0.97% and 0.88%
  Population Mitochondria Different-Phenotype (%): 0% and 5.31%
  Population Mitotic Cells (%): 70.97% and 87.5%
  Population Normal (%): 100%
  Population Pyknosed Nuclei (%): 8.96% and 12.03%
  Population Tubulin-Different-Phenotype (%): 0.97% and 0.88%
  Total Cell Count: 346 and 133
U2OS; [2]
  Population Apoptotic (%): 38.64% and 25.81%
  Population Healthy Nuclei (%): 87.43% and 71.74%
  Population Hoechst High Intensity Objects (%): 0% and 13.21%
  Population Membrane Permeable-Phenotype (%): 2.14% and 3.64%
  Population Mitochondria Different-Phenotype (%): 0% and 13.33%
  Population Mitotic Cells (%): 61.36% and 74.19%
  Population Normal (%): 100% and 86.79%
  Population Pyknosed Nuclei (%): 11.76% and 13.48%
  Population Tubulin-Different-Phenotype (%): 3.67% and 1.21%
  Total Cell Count: 374 and 265
U2OS; [3]
  Population Apoptotic (%): 48.48% and 31.25%
  Population Fragmented Nuclei (%): 1.75% and 1.23%
  Population Healthy Nuclei (%): 91.03% and 88.89%
  Population Hoechst High Intensity Objects (%): 0%
  Population Membrane Permeable-Phenotype (%): 0.24% and 2.78%
  Population Mitochondria Different-Phenotype (%): 0.24% and 4.86%
  Population Mitotic Cells (%): 51.52% and 68.75%
  Population Normal (%): 100%
  Population Pyknosed Nuclei (%): 7.22% and 9.88%
  Population Tubulin-Different-Phenotype (%): 0.72% and 0%
  Total Cell Count: 457 and 162
U2OS; [4]
  Population Apoptotic (%): 37.5% and 20.93%
  Population Healthy Nuclei (%): 84.47% and 69.69%
